Screening data as filed in PubChem BioAssay.
Rows were chosen to be rich in hits. Some 2.4% of all compounds tested hit in one or more screens of this group.
NadD block: NadD (S. aureus) enzyme inhibition | purified NadD enzyme, colorimetric absorbance read-out | inhibition, % at 20 µM | actives 0.78% (n = 360,000) | AID 602399; in the data active means inhibition above about 26%
STEP inh: STEP (human) phosphatase inhibition | actives 0.25% (n = 360,000) | AID 588621 | recombinant STEP, OMFP fluorogenic substrate, fluorescence | P54829 | inhibition, % at 20 µM;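 active means inhibition at 20 µM, scaled per plate between control wells, above about 37%, limit read from the data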;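 further: 0% = DMSO with enzyme and substrate and 100% = substrate only without enzyme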
Target sequence (P54829 whole entry, looked up): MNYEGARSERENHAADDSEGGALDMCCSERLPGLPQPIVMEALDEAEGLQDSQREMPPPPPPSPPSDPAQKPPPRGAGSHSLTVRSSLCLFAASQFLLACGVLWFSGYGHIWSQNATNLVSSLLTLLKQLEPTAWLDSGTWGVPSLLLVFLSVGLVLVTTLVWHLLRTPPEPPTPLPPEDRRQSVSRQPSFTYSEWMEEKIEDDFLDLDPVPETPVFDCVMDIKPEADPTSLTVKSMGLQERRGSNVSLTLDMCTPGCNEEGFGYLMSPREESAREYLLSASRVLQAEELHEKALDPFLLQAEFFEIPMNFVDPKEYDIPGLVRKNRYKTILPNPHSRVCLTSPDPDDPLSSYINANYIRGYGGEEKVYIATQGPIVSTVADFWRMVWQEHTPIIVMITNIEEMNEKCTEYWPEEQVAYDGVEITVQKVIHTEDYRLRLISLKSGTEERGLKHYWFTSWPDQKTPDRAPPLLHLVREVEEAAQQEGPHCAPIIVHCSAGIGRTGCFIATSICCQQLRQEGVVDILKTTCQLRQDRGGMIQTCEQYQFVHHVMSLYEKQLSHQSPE
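System: STEP (striatal-enriched tyrosine phosphatase) enzyme, cell-free; medium: Bis-Tris pH 6.0 buffer with DTT, detergent; dosing: 20 µM, 1% DMSO; times: reaction 20 min, ambient temperature; detection: fluorescence, 480/540 nm; read-out basis: normalized % inhibition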
DNMT1 block: inhibitors of human DNMT1 | DNMT1 molecular beacon, Hinp1I cleavage, fluorescence | AID 588458 | inhibition (reported as % activation of signal), % at 10 µM | actives 0.83% (n = 360,000); in the data active means inhibition above about 50%
LMPTP inh: blocks human LMPTP phosphatase; P24666; recombinant LMPTP-A, OMFP fluorogenic substrate, fluorescence intensity; inhibition, % at 20 µM; actives 0.22% (n = 360,000);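 active means compounds that cut the enzyme signal by at least half of the control window in the single-dose screen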;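 further: plate controls were DMSO wells with enzyme plus substrate for no effect and substrate without enzyme for full effect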
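material = LMPTP-A | quantity = 0.625 nM enzyme | reagent = OMFP substrate, 400 µM final | buffer or medium = Bis-Tris pH 6.0, DTT, detergent | detection = endpoint fluorescence intensity from OMFP dephosphorylation | dosing = single 20 µM dose | read-out basis = % inhibition relative to no-enzyme and uninhibited control wells | control set = no-enzyme and uninhibited controls | timing = 50 min at room temperature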
Scp-1 inhibitor: Scp-1 (human) phosphatase inhibition; Recombinant Scp1, phosphopeptide, malachite green phosphate absorbance; inhibition, % at 20 µM; actives 0.88% (n = 340,000); AID 493091;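 active means inhibition above about 50% at 20 µM, limit read from the data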;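 further: plate controls were DMSO wells with enzyme for no effect and wells lacking enzyme for full effect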
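System: SCP-1 catalytic domain; Reagent: Phospho 17-mer peptide substrate; Doses: one concentration, 20 µM, with 1.0% DMSO; Incubation: 45 min room-temperature reaction, 5 min colour, 30 min stabiliser; Signal: Phosphate-binding colour reagent, absorbance read at 630 nm.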
SUMO1 PPI mod: SUMO1-SIM interaction modulation. P63165. SUMO1 binding to a labelled peptide, TR-FRET, 1 h. inhibition, % at 20 µM. actives 0.33% (n = 360,000). AID 602429; in the data active means inhibition above about 37%
Target sequence (P63165 whole entry, looked up): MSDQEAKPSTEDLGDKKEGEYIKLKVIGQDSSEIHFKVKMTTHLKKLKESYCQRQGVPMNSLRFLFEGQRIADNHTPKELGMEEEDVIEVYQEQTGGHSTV
* hit, by the source's call.

For CCCN(CC(=O)Nc1ccccc1OC)C(=O)c1ccc(=O)[nH]c1 the results were NadD block 3.1, STEP inh -1.6, DNMT1 block 2.2, LMPTP inh -1.4, Scp-1 inhibitor -3.4 and SUMO1 PPI mod 1.8.
Screening Cc1ccc(/C=N\NC(=O)c2ccc3c(c2)OCO3)o1 returned NadD block -5.2, STEP inh -2.6, DNMT1 block 1.2, LMPTP inh -0.5, Scp-1 inhibitor 1.0 and SUMO1 PPI mod -7.8.
`COCC(C)OC(=O)c1c(N)n(CC(C)C)c2nc3ccccc3nc12` (stereo not given) gave NadD block 2.2, STEP inh 3.4, DNMT1 block 60.0*, LMPTP inh 19.6, Scp-1 inhibitor 4.6 and SUMO1 PPI mod 41.3*.
Screening O=c1c2ccccc2sn1-c1cc(S(=O)(=O)N2CCOCC2)ccc1N1CCOCC1 returned NadD block 8.7, STEP inh 8.5, DNMT1 block -2.2, LMPTP inh -1.3, Scp-1 inhibitor 94.1* and SUMO1 PPI mod 4.7.
`CC1=NOC(=O)/C1=C\c1ccc(-c2cccc(Cl)c2)o1` gave NadD block 12.1, STEP inh 7.5, DNMT1 block 57.2*, LMPTP inh 4.3, Scp-1 inhibitor -4.4 and SUMO1 PPI mod 40.0*.
For CC(C)CC(=O)Nc1ccc(C(=O)COC(=O)C2CCC2)cc1 the results were NadD block -6.8, STEP inh -1.0, DNMT1 block 0.4, LMPTP inh 0.0, Scp-1 inhibitor -2.2 and SUMO1 PPI mod -1.6.
Screening COc1cccc2c1[C@@H]1CN(CCCCn3c(=O)[nH]c4c(sc5ncc(-c6ccccc6)nc54)c3=O)C[C@@H]1CO2 returned NadD block 19.9, STEP inh 6.2, DNMT1 block -11.3, LMPTP inh 67.5*, Scp-1 inhibitor 14.0 and SUMO1 PPI mod -17.3.
N=C(N)c1ccc(/C=C/c2ccc(C(=N)N)cc2O)cc1 was read as NadD block -10.1, STEP inh 0.0, DNMT1 block -7.3, LMPTP inh 65.0*, Scp-1 inhibitor -5.1 and SUMO1 PPI mod 77.8*.
C=CCn1c(SCC(=O)NCC2CCCO2)nc2scc(-c3ccco3)c2c1=O (stereo not given) was read as NadD block 4.8, STEP inh -3.3, DNMT1 block 2.3, LMPTP inh 0.7, Scp-1 inhibitor -3.8 and SUMO1 PPI mod 5.3.
COc1ccc(-c2noc(N3CCCC(C(=O)Nc4ccc(C(C)=O)cc4)C3)n2)cc1 (stereo not given) was read as NadD block -14.2, STEP inh -4.1, DNMT1 block -10.6, LMPTP inh 2.2, Scp-1 inhibitor -17.1 and SUMO1 PPI mod 8.7.
Screening Cc1ccc(/C=C2\SC(=S)N(CCC(=O)NNC(=O)c3ccccc3O)C2=O)cc1 returned NadD block 37.7*, STEP inh 0.4, DNMT1 block 12.1, LMPTP inh 2.5, Scp-1 inhibitor -3.6 and SUMO1 PPI mod -0.7.
Oc1ccc(/C=N/Nc2ncnc3c2ncn3Cc2ccccc2)cc1O was read as NadD block 38.8*, STEP inh 1.3, DNMT1 block 2.4, LMPTP inh 8.7, Scp-1 inhibitor -2.7 and SUMO1 PPI mod 4.7.
`COc1ccc(-c2nnc(NC(=O)c3ccc(S(=O)(=O)N4CCCc5ccccc54)cc3)o2)cc1` gave NadD block 86.5*, STEP inh 1.3, DNMT1 block -3.9, LMPTP inh 4.2, Scp-1 inhibitor 0.5 and SUMO1 PPI mod 20.7.
Screening O=C(Nc1ccc2ccccc2c1)N1CCCN(CCOc2ccccc2)CC1 returned NadD block -7.1, STEP inh -1.1, DNMT1 block -0.2, LMPTP inh -1.4, Scp-1 inhibitor 0.9 and SUMO1 PPI mod -2.6.
Screening Cc1cn(-c2cc(NC(=O)c3ccc(C)c(NC(=O)c4cccc(-c5cn[nH]c(=O)c5)c4)c3)cc(C(F)(F)F)c2)cn1 returned NadD block 3.6, STEP inh 1.8, DNMT1 block 4.5, LMPTP inh -1.3, Scp-1 inhibitor 5.4 and SUMO1 PPI mod 73.3*.
CC(=O)c1ccc(NC(=O)c2ccc3nc(-c4ccco4)c(-c4ccco4)nc3c2)cc1 was read as NadD block 93.4*, STEP inh 89.1*, DNMT1 block 123.2*, LMPTP inh 86.1*, Scp-1 inhibitor 83.3* and SUMO1 PPI mod 95.9*.
For COc1ccccc1-c1sc2cc3c(cc2c1-c1ccc2c(c1)OCO2)OCO3 the results were NadD block 3.2, STEP inh -3.3, DNMT1 block 9.1, LMPTP inh 2.1, Scp-1 inhibitor 68.5* and SUMO1 PPI mod -6.4.
Screening COc1ccccc1C1CC(c2cccc(NS(C)(=O)=O)c2)=NN1S(=O)(=O)c1ccccc1 (stereo not given) returned NadD block -6.5, STEP inh 1.9, DNMT1 block -2.2, LMPTP inh 2.1, Scp-1 inhibitor -11.4 and SUMO1 PPI mod -5.8.
For C=CCN(Cc1ccc(OC)c(OC)c1)C(=O)c1cc2cc(F)ccc2[nH]1 the results were NadD block -9.3, STEP inh 0.9, DNMT1 block 0.1, LMPTP inh 3.1, Scp-1 inhibitor -6.8 and SUMO1 PPI mod -1.8.
Screening C#CCOCCOCCOCCNc1nc(N2CCN(C(=O)[C@H](Cc3cc4ccccc4[nH]3)n3cc([C@@H](N)CC(C)C)nn3)CC2)nc(N2CCN(C(=O)[C@H](Cc3cc4ccccc4[nH]3)n3cc([C@@H](N)CC(C)C)nn3)CC2)n1 returned NadD block 69.6*, STEP inh 2.3, DNMT1 block -22.6, LMPTP inh 6.6, Scp-1 inhibitor 32.6 and SUMO1 PPI mod -11.7.
Cc1nc2ccc(NC(=O)CCC3CCCC3)cc2s1 was read as NadD block -1.0, STEP inh -0.4, DNMT1 block -3.8, LMPTP inh 1.1, Scp-1 inhibitor -0.8 and SUMO1 PPI mod -2.0.
For CSCCC(c1nnnn1C1CCCC1)N1CCN(C/C=C/c2ccccc2)CC1 (stereo not given) the results were NadD block -2.0, STEP inh -1.8, DNMT1 block 2.0, LMPTP inh -1.8 and SUMO1 PPI mod 2.1.
O=C(COC(=O)c1cc([N+](=O)[O-])ccc1NCCO)c1ccc(Cl)cc1 was read as NadD block -2.7, STEP inh -1.2, DNMT1 block -2.4, LMPTP inh 1.2, Scp-1 inhibitor -3.1 and SUMO1 PPI mod -15.7.
Screening CN(C)c1nc(N)nc(/C(C#N)=C/C2CC3C=CC2C3)n1 (stereo not given) returned NadD block -2.6, STEP inh 0.1, DNMT1 block -6.6, LMPTP inh 67.0*, Scp-1 inhibitor -2.6 and SUMO1 PPI mod 3.9.
Screening Cn1c(=O)c2c(SCC(=O)Nc3nccs3)nc(C3CC3)nc2n(C)c1=O returned NadD block -2.5, STEP inh -1.4, DNMT1 block 0.8, LMPTP inh 0.4, Scp-1 inhibitor -9.0 and SUMO1 PPI mod -0.9.
